Screens deposited in PubChem BioAssay by several laboratories.
Rows were chosen to be rich in hits. Some 5.8% of all compounds tested hit in one or more screens of this group.
WT yeast gro inh: growth inhibition of WT strain, primary screen, mitochondrial fusion inhibitor project, WT and mutant strains, chemical genetic. mitochondrial fusion phenotypic screen. inhibition, % at 10 µM. 190,000 compounds, 2.1% hits. AID 1362, 2008; in the data active means inhibition above about 58%; tested in S. cerevisiae
ROMK mod: ROMK potassium channel modulators, primary screen, cell-based, thallium flux, MLSMR library | B-score at 10 µM | AID 1918, 2009 | ATP-sensitive inward rectifier potassium channel 1 (Homo sapiens), P48048 | Tet-inducible ROMK, thallium flux fluorescence; actives lie on both sides | 130,000 compounds, 2% hits;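 active means signal ratio slope over the read window, or its plate-corrected B-score, at least 3 SD from the plate mean, either direction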;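 further: B-score of the F/F0 ratio slope over 7 to 12 s after thallium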
NCF1 inh: p47phox/p22phox peptide binding inhibitors, primary screen, biochemical, uHTS, NADPH oxidase regulatory subunit; fluorescence polarization, 2 h; inhibition, % at 24.7 µM; 220,000 compounds, 0.53% hits; AID 1274, 2008;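 active means inhibition above about 30%, limit read from the data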;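 further: 0% = p47phox with labelled peptide and 100% = labelled peptide alone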
Target sequence (P14598 whole entry, looked up): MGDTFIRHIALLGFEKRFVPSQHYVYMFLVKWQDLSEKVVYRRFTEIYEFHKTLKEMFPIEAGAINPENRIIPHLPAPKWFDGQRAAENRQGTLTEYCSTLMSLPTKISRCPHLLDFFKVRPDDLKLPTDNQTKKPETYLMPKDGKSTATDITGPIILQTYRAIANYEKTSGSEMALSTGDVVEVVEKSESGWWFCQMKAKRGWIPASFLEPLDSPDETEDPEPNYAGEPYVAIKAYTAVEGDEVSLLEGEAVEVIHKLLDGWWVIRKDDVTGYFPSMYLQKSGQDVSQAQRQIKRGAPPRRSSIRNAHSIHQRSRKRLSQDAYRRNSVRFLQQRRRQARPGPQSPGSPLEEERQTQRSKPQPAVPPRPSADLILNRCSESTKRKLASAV
KCC2 mod: KCC2 cotransporter modulators, thallium flux, primary screen, cell-based, HEK293 KCC2, FluoZin-2 fluorescence, MLSMR | 190,000 compounds, 2.2% hits | B-score of Tl+ flux slope (higher = more flux/activation; lower = inhibition) at 10 µM | KCC2 cells, thallium flux FluoZin-2 fluorescence | AID 1456, 2008;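 active means thallium flux slope and its plate-corrected score both differing from the plate sample mean at a set confidence after two filtering rounds, in either direction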;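 further: slope of fluorescence scaled to starting intensity during 10 to 20 s after thallium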
14-3-3 Bad inh: inhibitors of 14-3-3 zeta/Bad binding, primary screen, biochemical, TR-FRET, bovine 14-3-3 zeta; TR-FRET 14-3-3zeta/Dy647-pBad peptide displacement, 1 h; inhibition, % at 21.7 µM; 14-3-3 protein zeta/delta (Bos taurus), P63103; 220,000 compounds, 0.71% hits;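 active means inhibition above about 70%, limit read from the data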;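 further: 0% = full 14-3-3 plus peptide FRET controls and 100% = background without 14-3-3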
RBBP9 inh: human RBBP9 inhibitors, primary screen, biochemical, fluorescence polarization, FP-Rh probe, HTS. Serine hydrolase RBBP9 (Homo sapiens), O75884. recombinant RBBP9. inhibition, % at 7.94 µM. 220,000 compounds, 0.2% hits;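 active means inhibition above the campaign mean of all tested compounds plus 3 SD, cut at about 14% in these data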;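 further: plate controls were DMSO wells with RBBP9 for no effect and wells lacking RBBP9 protein for full effect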
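Measured by – fluorescence polarization · Test system – RBBP9 protein · Input – 2.5 µM RBBP9 dispensing solution, before mixing · Measure – percent inhibition from mP, scaled between DMSO and no-protein wells · Benchmarks – DMSO-treated enzyme wells and wells lacking RBBP9 · Times – preincubation 30 min plus labeling 45 min at 25 °C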
ROMK retest: ROMK channel modulator hit retest, confirmation, cell-based, thallium flux, duplicate, resupplied hits; 3,000 compounds, 54% hits; AID 1917, 2009; shares compounds with ROMK mod; normalized thallium flux (F/F0 slope) at 10 µM; fluorescence ratio; hits give low values;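 active means Flux at 10 µM at least 3 SD below or above vehicle control mean in one or both replicates; inconclusive means no clear call, values can overlap the other calls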
The depositor's hits bear a star.

O=C(Nc1ccn(Cc2ccccc2F)n1)c1ccc(COc2cc(Cl)ccc2Cl)o1 was read as WT yeast gro inh -2, ROMK mod 0.2, NCF1 inh -21, KCC2 mod 1.1, 14-3-3 Bad inh 0 and RBBP9 inh -16.
`C/C(=N\NC(=O)c1ccccc1)c1cc2cc([N+](=O)[O-])ccc2oc1=O` gave WT yeast gro inh -17, ROMK mod -2.9*, NCF1 inh -3, KCC2 mod -1.6, 14-3-3 Bad inh -7, RBBP9 inh -3 and ROMK retest 0.055*.
`Cc1cc(=O)oc2cc(NC(=S)NCc3ccccn3)ccc12` gave WT yeast gro inh 2, ROMK mod -6.6*, NCF1 inh -12, KCC2 mod 0.033, 14-3-3 Bad inh -22, RBBP9 inh 3 and ROMK retest 0.047*.
For COCc1cc(C)nc(SCC(=O)c2ccc(O)c(O)c2)c1C#N the results were WT yeast gro inh 0, ROMK mod 1.7*, NCF1 inh -6, 14-3-3 Bad inh -13, RBBP9 inh -11 and ROMK retest 0.077.
For CCOC(=O)c1ccc(Nc2nc(C(=O)OCC)nc3ccccc23)cc1 the results were WT yeast gro inh 5, NCF1 inh -19, KCC2 mod -0.8, 14-3-3 Bad inh 2 and RBBP9 inh -8.
Screening O=C(O)c1ccc(COc2ccc(Cl)cc2)o1 returned WT yeast gro inh -3, NCF1 inh 1, KCC2 mod 0.084, 14-3-3 Bad inh 4, RBBP9 inh -5 and ROMK retest inconclusive.
COCCNC(=O)CNC(=S)N(Cc1ccccc1)Cc1cccnc1 was read as WT yeast gro inh 2, ROMK mod 1.3, NCF1 inh -24, KCC2 mod -0.93, 14-3-3 Bad inh -22 and RBBP9 inh -3.
For COc1cccc(/C=N/NC(=O)CNC(=O)c2ccc(S(=O)(=O)N3CCCC3)cc2)c1OC the results were WT yeast gro inh -13, ROMK mod -0.52, NCF1 inh 0, KCC2 mod 0.29, 14-3-3 Bad inh 3 and RBBP9 inh -10.
Screening C=CCn1c(=S)[nH]c2ccccc2c1=O returned WT yeast gro inh -2, ROMK mod 0.0068, NCF1 inh -9, 14-3-3 Bad inh 3 and RBBP9 inh -9.
For CCOC(=O)c1ccc(-c2ccc(/C=N/NC(=O)Cc3nnc(N)s3)o2)cc1 the results were ROMK mod -12*, NCF1 inh -24, KCC2 mod -0.82, 14-3-3 Bad inh 5, RBBP9 inh 0 and ROMK retest 0.078.
Screening O=[N+]([O-])c1ccc(Cl)c2c1C1C=CCC1C(c1ccccn1)N2 (stereo not drawn) returned WT yeast gro inh 17, NCF1 inh 0, 14-3-3 Bad inh -11 and RBBP9 inh 1.
`CCn1ncc([C@@H]2C[C@H]3CN(Cc4cccc(Cl)c4)C(=O)[C@]34CCCN24)c1C` gave WT yeast gro inh 20, ROMK mod -0.36, NCF1 inh 2, 14-3-3 Bad inh 1 and RBBP9 inh 7.
Screening COc1ccc(CN2CCSCC2)cc1C returned WT yeast gro inh -11, ROMK mod 3.3*, NCF1 inh -7, 14-3-3 Bad inh 50, RBBP9 inh -3 and ROMK retest 0.081.
CCOc1ccccc1N1CCN(C(=O)Nc2cccc(Cl)c2)CC1 was read as WT yeast gro inh -20, ROMK mod -3.1*, NCF1 inh 2, KCC2 mod -1.8, 14-3-3 Bad inh -11, RBBP9 inh -1 and ROMK retest 0.073.
`CC(NCC1(N2CCOCC2)CCCCC1)C(=O)Nc1ccc(Cl)cc1Cl` (stereo not drawn) gave WT yeast gro inh 5, ROMK mod -2, NCF1 inh 8, KCC2 mod 0.099, 14-3-3 Bad inh 9 and RBBP9 inh 0.
